Source: ChEMBL document CHEMBL1148981, “A phthalide with in vitro growth inhibitory activity from an oidiodendron strain” (J Nat Prod, 2004)

How the values were obtained:
[1] = tested on: SNB-75; assay: Cytotoxicity against human SNB75 cells; format: functional
Method in brief: (§1)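 Growth inhibition read as GI50. Lines were run at one of two sites. At Cetek, cells grew in ATCC-recommended media and viability was read as CellTiter Blue resazurin reduction by fluorescence at 530/590. At NCI DTP, cells grew in RPMI 1640 with 5% FBS and 2 mM L-glutamine, and viability was read by TCA fixation and sulforhodamine B total-protein staining.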

[2] = target: T1, RAC-alpha serine/threonine-protein kinase (Homo sapiens, UniProt P31749); assay: Inhibition of sulfhydryl-labeled human recombinant Akt1 expressed in baculovirus assessed as phosphorylation of recombinant Bad protein by Western blotting
T1 sequence (P31749 whole entry): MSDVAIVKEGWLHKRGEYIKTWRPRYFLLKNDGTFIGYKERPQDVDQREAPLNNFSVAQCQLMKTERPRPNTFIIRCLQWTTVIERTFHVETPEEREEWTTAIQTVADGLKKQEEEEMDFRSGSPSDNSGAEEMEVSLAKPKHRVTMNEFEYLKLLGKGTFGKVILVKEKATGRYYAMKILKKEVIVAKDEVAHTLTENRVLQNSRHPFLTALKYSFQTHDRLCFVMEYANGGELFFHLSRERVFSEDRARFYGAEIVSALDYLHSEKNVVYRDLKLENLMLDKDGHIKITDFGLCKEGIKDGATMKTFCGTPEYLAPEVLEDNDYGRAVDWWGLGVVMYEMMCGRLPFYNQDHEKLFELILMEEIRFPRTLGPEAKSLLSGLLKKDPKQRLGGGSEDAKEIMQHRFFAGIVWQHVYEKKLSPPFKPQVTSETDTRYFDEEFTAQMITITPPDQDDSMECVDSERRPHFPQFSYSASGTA
Method in brief: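 Active recombinant Akt1 (50 nM final) was preincubated 5 min at room temperature with test agent in DMSO (1.4% final) in assay dilution buffer. Soluble Bad (1.2 µM final) and Mg-ATP solution were then added, followed by 30 min at 30 °C with agitation. Read-out was SDS-PAGE, PVDF transfer, anti-phospho-Bad (Ser112) with HRP secondary, chemiluminescence and densitometry. IC50 is the mean of three experiments.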

[3] = tested on: K562; assay: Cytotoxicity against human K562 cells; format: functional; method in brief: as §1
[4] = tested on: HepG2; assay: Cytotoxicity against human HepG2 cells; format: functional; method in brief: as §1
[5] = tested on: Jurkat; assay: Cytotoxicity against human Jurkat cells; format: functional; method in brief: as §1
[6] = tested on: U-251; assay: Cytotoxicity against human U251 cells; format: functional; method in brief: as §1
[7] = tested on: OVCAR-8; assay: Cytotoxicity against human OVCAR8 cells; format: functional; method in brief: as §1
[8] = tested on: BT-549; assay: Cytotoxicity against human BT549 cells; format: functional; method in brief: as §1
[9] = target: T1, RAC-alpha serine/threonine-protein kinase; assay: Inhibition of sulfhydryl-labeled human recombinant Akt1 expressed in baculovirus by affinity capillary electrophoresis assay
Method in brief: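 Baculovirus-expressed human Akt1 was buffer-exchanged into 30 mM HEPES pH 7.5 with 0.1% Chaps and 150 mM NaCl. It was labeled with Fluorescein-5-EX succinimidyl ester (dye:protein 5:1) for 2 h on ice, quenched with β-mercaptoethanol and stored in 50% glycerol at -20 °C. Compound was titrated against labeled Akt1 by affinity capillary electrophoresis. IC50 is the mean of three experiments with SEM.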

[10] = tested on: MCF7; assay: Cytotoxicity against human MCF7 cells; format: functional; method in brief: as §1
[11] = tested on: EKVX; assay: Cytotoxicity against human EKVX cells; format: functional; method in brief: as §1
[12] = tested on: MDA-MB-435; assay: Cytotoxicity against human MDA-MB-435 cells; format: functional; method in brief: as §1
[13] = tested on: RPMI-8226; assay: Cytotoxicity against human RPMI8226 cells; format: functional; method in brief: as §1
[14] = tested on: U-937; assay: Cytotoxicity against human U937 cells; format: functional; method in brief: as §1
[15] = tested on: SK-MEL-28; assay: Cytotoxicity against human SK-MEL-28 cells; format: functional; method in brief: as §1
[16] = tested on: M14; assay: Cytotoxicity against human M14 cells; format: functional; method in brief: as §1
[17] = tested on: OVCAR-3; assay: Cytotoxicity against human OVCAR-3 cells; format: functional; method in brief: as §1
[18] = tested on: NCI-H23; assay: Cytotoxicity against human NCI-H23 cells; format: functional; method in brief: as §1
[19] = tested on: OVCAR-5; assay: Cytotoxicity against human OVCAR5 cells; format: functional; method in brief: as §1

- IC50 [2]: 30.4 µM
- IC50 [9]: 19.7 µM
SMILES: CC1OC(=O)c2cc(O)c(O)c(O)c21 (centres undefined)
- GI50 [1]: 60 µM
- GI50 [3]: > 100 µM
- GI50 [4]: > 100 µM
- GI50 [5]: 20 µM
- GI50 [6]: > 100 µM
- GI50 [7]: 82 µM
- GI50 [8]: 24 µM
- GI50 [10]: > 100 µM
- GI50 [11]: > 100 µM
- GI50 [12]: 85 µM
- GI50 [13]: 67 µM
- GI50 [14]: 60 µM
- GI50 [15]: 37 µM
- GI50 [16]: > 100 µM
- GI50 [17]: > 100 µM
- GI50 [18]: 87 µM
- GI50 [19]: 74 µM
